From ChEMBL document CHEMBL2331471, “Vegfrecine, an inhibitor of VEGF receptor tyrosine kinases isolated from the culture broth of Streptomyces sp” (J Nat Prod, 2013)
Calls of active or inactive are those of the source. The calls are words filed in the database; no cut-off is given here.

Assays:
[1] = biological target: Vascular endothelial growth factor receptor 3 (Homo sapiens, UniProt P35916); assay: Inhibition of Flt4 (unknown origin) after 20 mins by scintillation counting
Outline: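 Radiometric filter-plate kinase assay for Flt-1, Flt-4 and PDGFR-α. Buffer: 20 mM Tris-HCl pH 7.4, 3 mM MnCl2, 3 mM MgCl2, 50 μg/mL poly GluTyr, 100 mM NaCl, Na3VO4, DTT, 0.5% BSA. Kinase (55 ng) plus compound in 2% DMSO buffer; reaction started with 4 μM ATP/32P-ATP solution. Ran 20 min at room temperature, stopped with 30% TCA, washed with 15% TCA, scintillation counted.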

[2] = biological target: Vascular endothelial growth factor receptor 2 (Homo sapiens, UniProt P35968)
[3] = biological target: Platelet-derived growth factor receptor alpha (Homo sapiens, UniProt P16234); assay: Inhibition of PDGFR-alpha (unknown origin) after 20 mins by scintillation counting
[4] = biological target: T1, Vascular endothelial growth factor receptor 1 (Homo sapiens, UniProt P17948); assay: Inhibition of GST-Flt1 kinase domain (unknown origin) expressed in baculovirus infected Sf9 cells after 20 mins by scintillation counting
[5] = biological target: Epidermal growth factor receptor (Homo sapiens, UniProt P00533); assay: Inhibition of EGFR (unknown origin) after 20 mins by scintillation counting
NIH3T3 [6] = assay: Cytotoxicity against mouse NIH/3T3 cells overexpressing Flt-1 (unknown origin) at 10 uM after 2 hrs; format: cell-based; details: nih3t3, 2 h
NIH3T3 [7] = assay: Cytotoxicity against mouse NIH/3T3 cells overexpressing KDR (unknown origin) after 48 hrs; format: cell-based; details: nih3t3, 48 h
Outline: (§1)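 MTT viability assay: NIH3T3-Flt-1 or NIH3T3-KDR cells, grown in DMEM with 10% FCS, glutamine and 200 μg/mL G418, were seeded at 3 × 10^3 cells/well with or without test samples and incubated 2 days. MTT was then added for 2 h, formazan dissolved overnight in 10% SDS, and absorbance read at 570 nm.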

[8] = biological target: Fibroblast growth factor receptor (Homo sapiens, UniProt P22607+P11362+P22455+P21802); assay: Inhibition of FGFR (unknown origin) after 20 mins by scintillation counting; format: protein assay
NIH3T3 [9] = assay: Cytotoxicity against mouse NIH/3T3 cells overexpressing Flt-1 (unknown origin) after 48 hrs; format: cell-based; details: nih3t3, 48 h; outline: as §1
[10] = biological target: T1, Vascular endothelial growth factor receptor 1; assay: Inhibition of ligand-induced phosphorylation of Flt-1 (unknown origin) overexpressed in NIH-3T3 cells at 10 uM after 2 hrs by immunoblotting; format: cell-based; details: NIH3T3
Outline: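 Subconfluent NIH3T3-Flt-1 cells were serum-starved 16 h, exposed to samples for 2 h, then stimulated 5 min with 50 ng/mL recombinant human VEGF-A. Cells were lysed in HEPES/Triton buffer containing Na3VO4, PMSF and aprotinin. Lysates were immunoblotted with anti-phosphotyrosine, anti-Flt-1 and anti-actin antibodies.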

[11] = biological target: Platelet-derived growth factor receptor beta (Homo sapiens, UniProt P09619); assay: Inhibition of PDGFR-beta (unknown origin) after 20 mins by scintillation counting
Sequence of Platelet-derived growth factor receptor beta (P09619 whole entry): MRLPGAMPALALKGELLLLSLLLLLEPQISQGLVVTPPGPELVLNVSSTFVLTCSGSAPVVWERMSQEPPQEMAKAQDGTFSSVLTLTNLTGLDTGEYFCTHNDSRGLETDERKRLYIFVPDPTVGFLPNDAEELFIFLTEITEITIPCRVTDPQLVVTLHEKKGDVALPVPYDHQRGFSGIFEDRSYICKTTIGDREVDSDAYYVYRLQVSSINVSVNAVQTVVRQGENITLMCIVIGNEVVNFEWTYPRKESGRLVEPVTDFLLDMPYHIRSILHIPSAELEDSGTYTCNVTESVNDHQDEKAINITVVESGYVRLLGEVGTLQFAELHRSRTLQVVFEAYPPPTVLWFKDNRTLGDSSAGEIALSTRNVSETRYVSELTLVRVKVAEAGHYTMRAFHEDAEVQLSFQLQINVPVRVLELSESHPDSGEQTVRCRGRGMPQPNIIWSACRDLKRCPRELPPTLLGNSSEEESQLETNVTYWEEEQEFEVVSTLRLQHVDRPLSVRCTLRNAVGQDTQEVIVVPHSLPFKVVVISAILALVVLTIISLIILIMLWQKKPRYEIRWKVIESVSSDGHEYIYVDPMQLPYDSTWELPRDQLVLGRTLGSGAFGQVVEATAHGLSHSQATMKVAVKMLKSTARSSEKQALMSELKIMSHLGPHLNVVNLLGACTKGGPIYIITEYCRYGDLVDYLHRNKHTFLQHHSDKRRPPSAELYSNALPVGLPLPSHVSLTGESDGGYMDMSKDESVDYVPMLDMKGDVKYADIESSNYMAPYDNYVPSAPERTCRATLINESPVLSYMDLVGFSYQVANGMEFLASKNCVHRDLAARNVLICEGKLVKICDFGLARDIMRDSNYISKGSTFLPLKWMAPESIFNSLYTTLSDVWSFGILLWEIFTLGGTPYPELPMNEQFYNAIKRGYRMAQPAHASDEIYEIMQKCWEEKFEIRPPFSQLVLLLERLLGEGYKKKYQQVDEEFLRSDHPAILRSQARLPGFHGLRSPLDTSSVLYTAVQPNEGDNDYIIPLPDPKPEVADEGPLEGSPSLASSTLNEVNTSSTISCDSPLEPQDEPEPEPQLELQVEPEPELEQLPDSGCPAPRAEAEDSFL

T1 sequence (P17948 whole entry, the tested form may be a part): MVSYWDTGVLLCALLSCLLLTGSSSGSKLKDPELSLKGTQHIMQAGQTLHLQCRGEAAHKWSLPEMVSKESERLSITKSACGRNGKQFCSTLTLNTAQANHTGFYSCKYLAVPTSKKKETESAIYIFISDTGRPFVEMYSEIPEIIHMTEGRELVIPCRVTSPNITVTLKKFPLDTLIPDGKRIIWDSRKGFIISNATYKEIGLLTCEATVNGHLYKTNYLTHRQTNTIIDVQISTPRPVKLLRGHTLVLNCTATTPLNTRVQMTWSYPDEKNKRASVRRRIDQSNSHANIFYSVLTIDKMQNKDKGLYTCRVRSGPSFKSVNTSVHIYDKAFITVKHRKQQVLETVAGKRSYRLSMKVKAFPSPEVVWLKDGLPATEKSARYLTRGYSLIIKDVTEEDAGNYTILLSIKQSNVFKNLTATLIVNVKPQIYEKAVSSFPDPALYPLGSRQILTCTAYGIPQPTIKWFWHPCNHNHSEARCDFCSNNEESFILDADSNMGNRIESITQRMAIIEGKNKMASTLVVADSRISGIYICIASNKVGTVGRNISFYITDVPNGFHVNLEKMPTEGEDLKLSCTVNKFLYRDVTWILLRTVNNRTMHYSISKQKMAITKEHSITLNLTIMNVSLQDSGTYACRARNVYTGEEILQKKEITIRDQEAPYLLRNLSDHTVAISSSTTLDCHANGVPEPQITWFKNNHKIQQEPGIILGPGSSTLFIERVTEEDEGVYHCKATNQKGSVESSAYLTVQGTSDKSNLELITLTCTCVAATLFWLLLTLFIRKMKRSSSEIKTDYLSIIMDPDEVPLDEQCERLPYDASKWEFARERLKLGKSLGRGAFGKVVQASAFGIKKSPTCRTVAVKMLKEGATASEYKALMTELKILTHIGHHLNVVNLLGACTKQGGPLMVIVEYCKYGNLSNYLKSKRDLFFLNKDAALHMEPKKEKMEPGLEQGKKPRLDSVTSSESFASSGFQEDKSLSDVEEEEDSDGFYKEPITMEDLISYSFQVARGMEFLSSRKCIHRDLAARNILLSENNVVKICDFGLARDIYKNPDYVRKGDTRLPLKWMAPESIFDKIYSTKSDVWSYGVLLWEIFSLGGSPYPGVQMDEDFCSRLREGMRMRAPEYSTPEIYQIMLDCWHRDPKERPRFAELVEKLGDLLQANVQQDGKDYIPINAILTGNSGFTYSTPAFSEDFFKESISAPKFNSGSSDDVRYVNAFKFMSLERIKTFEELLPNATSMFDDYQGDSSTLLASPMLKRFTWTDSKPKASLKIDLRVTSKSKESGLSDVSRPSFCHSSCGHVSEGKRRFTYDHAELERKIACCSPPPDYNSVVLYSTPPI
Sequence of Vascular endothelial growth factor receptor 3 (P35916 whole entry): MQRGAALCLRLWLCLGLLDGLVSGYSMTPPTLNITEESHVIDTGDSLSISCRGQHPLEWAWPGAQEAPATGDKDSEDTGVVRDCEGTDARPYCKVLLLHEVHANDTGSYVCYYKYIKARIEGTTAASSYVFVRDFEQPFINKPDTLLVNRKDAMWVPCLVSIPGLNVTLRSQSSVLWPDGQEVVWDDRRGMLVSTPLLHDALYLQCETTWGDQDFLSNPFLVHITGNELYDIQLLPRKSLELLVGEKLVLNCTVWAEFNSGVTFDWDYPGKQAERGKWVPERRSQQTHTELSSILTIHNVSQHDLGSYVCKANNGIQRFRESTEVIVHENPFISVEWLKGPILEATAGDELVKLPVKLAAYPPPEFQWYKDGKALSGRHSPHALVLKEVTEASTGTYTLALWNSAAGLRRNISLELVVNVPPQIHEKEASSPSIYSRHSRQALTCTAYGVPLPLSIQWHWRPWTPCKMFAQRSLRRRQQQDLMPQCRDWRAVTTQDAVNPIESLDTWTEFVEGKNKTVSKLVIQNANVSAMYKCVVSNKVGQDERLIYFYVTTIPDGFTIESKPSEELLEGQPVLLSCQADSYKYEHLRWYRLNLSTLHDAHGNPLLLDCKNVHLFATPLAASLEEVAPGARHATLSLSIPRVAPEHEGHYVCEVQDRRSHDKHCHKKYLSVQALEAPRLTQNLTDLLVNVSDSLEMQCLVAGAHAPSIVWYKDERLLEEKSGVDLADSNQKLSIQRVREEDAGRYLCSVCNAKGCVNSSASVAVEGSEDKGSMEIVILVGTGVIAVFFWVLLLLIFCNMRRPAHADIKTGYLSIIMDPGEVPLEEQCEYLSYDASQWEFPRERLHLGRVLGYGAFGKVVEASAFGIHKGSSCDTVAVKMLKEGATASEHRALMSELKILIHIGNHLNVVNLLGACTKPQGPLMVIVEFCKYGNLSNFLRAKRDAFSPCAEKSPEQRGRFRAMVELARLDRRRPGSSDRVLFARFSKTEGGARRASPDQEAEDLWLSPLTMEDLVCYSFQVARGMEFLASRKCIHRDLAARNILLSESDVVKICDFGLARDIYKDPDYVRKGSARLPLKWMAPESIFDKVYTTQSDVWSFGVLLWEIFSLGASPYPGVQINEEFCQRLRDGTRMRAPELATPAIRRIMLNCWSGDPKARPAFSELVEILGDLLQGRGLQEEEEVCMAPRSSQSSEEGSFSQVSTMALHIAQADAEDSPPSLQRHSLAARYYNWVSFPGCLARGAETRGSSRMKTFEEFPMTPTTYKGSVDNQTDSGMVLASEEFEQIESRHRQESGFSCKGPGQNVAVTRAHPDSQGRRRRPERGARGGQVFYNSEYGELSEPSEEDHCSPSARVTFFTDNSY
Sequence of Epidermal growth factor receptor (P00533 whole entry): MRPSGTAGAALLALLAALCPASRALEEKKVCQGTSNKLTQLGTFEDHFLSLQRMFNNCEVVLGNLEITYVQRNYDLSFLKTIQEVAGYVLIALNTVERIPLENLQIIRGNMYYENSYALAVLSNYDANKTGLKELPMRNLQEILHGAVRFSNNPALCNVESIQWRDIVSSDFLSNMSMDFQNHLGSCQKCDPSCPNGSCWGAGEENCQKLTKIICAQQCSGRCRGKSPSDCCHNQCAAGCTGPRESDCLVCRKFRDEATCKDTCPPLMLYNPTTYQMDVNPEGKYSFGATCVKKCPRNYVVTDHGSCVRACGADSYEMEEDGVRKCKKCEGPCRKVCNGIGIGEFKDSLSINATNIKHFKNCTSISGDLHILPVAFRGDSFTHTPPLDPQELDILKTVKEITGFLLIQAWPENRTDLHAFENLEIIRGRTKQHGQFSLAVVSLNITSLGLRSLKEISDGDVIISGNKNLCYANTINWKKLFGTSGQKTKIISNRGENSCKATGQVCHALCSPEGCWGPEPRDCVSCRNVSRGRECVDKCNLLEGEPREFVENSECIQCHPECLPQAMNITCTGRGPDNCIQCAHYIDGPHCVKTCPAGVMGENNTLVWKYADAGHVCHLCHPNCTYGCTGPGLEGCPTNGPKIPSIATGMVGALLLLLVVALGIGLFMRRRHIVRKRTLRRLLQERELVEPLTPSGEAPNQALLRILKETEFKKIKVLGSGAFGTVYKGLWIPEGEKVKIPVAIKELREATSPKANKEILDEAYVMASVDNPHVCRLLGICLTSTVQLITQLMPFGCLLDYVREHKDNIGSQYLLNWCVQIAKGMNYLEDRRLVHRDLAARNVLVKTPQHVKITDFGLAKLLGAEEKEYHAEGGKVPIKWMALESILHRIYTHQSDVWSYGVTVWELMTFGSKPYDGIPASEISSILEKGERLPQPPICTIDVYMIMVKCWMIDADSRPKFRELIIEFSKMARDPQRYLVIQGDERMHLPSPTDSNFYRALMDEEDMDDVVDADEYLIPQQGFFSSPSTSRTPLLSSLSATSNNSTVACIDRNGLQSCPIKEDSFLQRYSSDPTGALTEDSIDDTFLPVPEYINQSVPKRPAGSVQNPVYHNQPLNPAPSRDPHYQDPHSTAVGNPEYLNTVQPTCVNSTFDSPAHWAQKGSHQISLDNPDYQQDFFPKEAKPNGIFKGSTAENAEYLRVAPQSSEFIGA

Row | SMILES | IC50 [1] [nM] | IC50 [2] [nM] | IC50 [3] [nM] | IC50 [4] [nM] | IC50 [5] [nM] | Activity (NIH3T3 [6]) | Activity (NIH3T3 [7]) [µM] | IC50 [8] [nM] | Activity (NIH3T3 [9]) [µM] | Activity [10] | IC50 [11] [nM]
1 | Cc1cc(C)c(/C=C2\C(=O)Nc3ccccc32)[nH]1 [SEMAXANIB] | 500 |  |  |  |  |  |  |  |  |  | 
2 | NC(=O)C1=C(N)C(=O)C=C(Nc2ccccc2O)C1=O [VEGFRECINE] | 1.8 | 11 | 3200 | 18 | 2600 | Non-toxic | 12 | 730 | 3 | Active | 480
